Only some compounds are listed: those with a hit (about 3.5% of all), similar ones and a draw of the others.
MrgX1 antagonist: blocks BAM8-22 activation of human MrgX1 receptor. Q96LB2. MRGX1-HEK293 calcium flux, Fluo-4, BAM8-22 antagonism; stronger effect = lower value. B-score at 10 µM. hit rate 1.3% among 310,000;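 active = calcium-response B-score plate-corrected more than 3 library SD below zero, starting fluorescence within 5 deviations, no agonist response on first addition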;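 also: peak minus trough fluorescence over baseline after final BAM8-22 challenge near maximal dose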
Target sequence (Q96LB2 whole entry, looked up): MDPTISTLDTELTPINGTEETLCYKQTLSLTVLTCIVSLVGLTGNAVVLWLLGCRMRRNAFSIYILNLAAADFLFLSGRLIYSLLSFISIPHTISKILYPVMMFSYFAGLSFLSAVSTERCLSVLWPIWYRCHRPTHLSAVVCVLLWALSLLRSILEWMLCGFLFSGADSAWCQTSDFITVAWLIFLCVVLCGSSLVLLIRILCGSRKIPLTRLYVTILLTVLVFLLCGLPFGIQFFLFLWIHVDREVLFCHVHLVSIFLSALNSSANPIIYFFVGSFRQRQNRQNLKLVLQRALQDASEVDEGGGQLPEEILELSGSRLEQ
RGS4 pot: RGS4 potentiation or activation; HEK293 M3R/inducible RGS4, carbachol calcium flux Fluo4; stronger effect = lower value; hit rate 0.92% among 310,000; B-score at 10 µM;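 active = B-score of the integrated calcium signal more than 4 SD below the library mean, with starting fluorescence not abnormally high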;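 also: negative B-score means reduced calcium response which marks RGS4 activation or potentiation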
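Reagent: ECmax carbachol challenge; Test system: M3R-expressing HEK293 line, RGS4 induced by doxycycline; Schedule: overnight RGS4 induction, 30 min dye load 37 °C, 20 min compound RT; Detection: calcium dye Fluo4 fluorescence; Read-out: Agonist-evoked peak-minus-minimum fluorescence over baseline, integrated ratio, B score.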
RGS4 inh: inhibitors of human RGS4; P49798; HEK293 M3R/RGS4 inducible, Fluo-4 calcium flux; stronger effect = higher value; triggered by carbachol at its EC20; B-score at 10 µM; hit rate 0.45% among 310,000; AID 463165;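 active = B-score, a plate-corrected calcium signal, over three deviations above library mean, with baseline fluorescence within five deviations of library mean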;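 also: RGS4 expression induced by doxycycline in cells with stable M3 receptor; B-score is computed from the integrated fluorescence ratio over baseline after carbachol; higher B-score means a larger calcium signal and so more RGS4 inhibition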
Target sequence (P49798 whole entry, looked up): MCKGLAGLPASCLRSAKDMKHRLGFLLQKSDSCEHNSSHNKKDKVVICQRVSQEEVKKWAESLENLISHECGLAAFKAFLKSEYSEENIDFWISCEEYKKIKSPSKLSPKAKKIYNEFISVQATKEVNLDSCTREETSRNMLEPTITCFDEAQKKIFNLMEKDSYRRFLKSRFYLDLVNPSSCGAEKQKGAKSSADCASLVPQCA
MrgX1 PAM: allosterically activates human MrgX1 receptor signaling | Q96LB2 | hit rate 0.63% among 310,000 | MrgX1-HEK293, Fluo-4 calcium flux, FDSS; stronger effect = higher value | B-score at 10 µM | AID 588675;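 active = plate-corrected calcium response at least 3 library SD above typical, normal starting fluorescence, not activating the receptor alone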;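 also: compound read alongside a low EC10 to EC30 dose of BAM8-22 agonist; peak minus trough fluorescence over baseline measured at the second addition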
MrgX1 agonist: agonists of human MrgX1 receptor; MrgX1-HEK293 cells, Fluo-4 calcium fluorescence, agonist mode; stronger effect = higher value; hit rate 0.44% among 310,000; B-score at 10 µM; AID 588627;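 active = calcium response B-score plate-corrected fluorescence ratio at least 3 library SD, with starting fluorescence B-score inside 5 SD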
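System: HEK293 cells stably expressing human MrgX1 receptor; Dosing: test compound in the initial addition of three; Schedule: overnight plating, then 30 min 37 °C plus 30 min room-temperature dye loading; Detection: kinetic calcium dye fluorescence, Fluo-4 NW; Controls: per-plate positive and negative controls for Z′ factor.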
* hit, by the source's call; i = inactive; . = no result shown.

SMILES	MrgX1 antagonist	RGS4 pot	RGS4 inh	MrgX1 PAM	MrgX1 agonist
COCCN=c1scc(-c2ccc3c(c2)NC(=O)CO3)n1/N=C(\C)c1ccc(O)cc1	-5.38*	i	i	i	i
CCCN(CCO)C1CCN(CCc2ccccc2)CC1	i	i	i	i	i
CN(CC(=O)Nc1c(Cl)cccc1Cl)C(=O)c1cc(-c2cccs2)nn1-c1ccccc1	i	i	i	i	i
COc1ccccc1C(=O)NCC(=O)OC(C)C(=O)N1CCOCC1 (configuration not stated)	i	i	i	i	i
CC(=O)c1ccc(N2CCN(C(=O)c3ccc(Cn4c(=S)[nH]c5ccc(N6CCOCC6)cc5c4=O)cc3)CC2)cc1	i	i	i	i	i
COc1ccc(S(=O)(=O)Nc2ccc(OCC(=O)O)cc2)c2ccccc12	i	i	i	i	i
CCc1ccc(NC(=O)CSc2nc3ccccc3c(=O)n2CCCC(=O)NCCCN2CCOCC2)cc1	i	i	i	i	i
CCOC(=O)CC1C(=O)NCCN1C(=O)c1c(Cl)cccc1Cl (configuration not stated)	i	i	i	i	i
Cc1ccc(O)c(Sc2cc(C)ccc2O)c1	i	i	i	i	29.2*
CCOCCOC(=O)C(C)Oc1ccc(Oc2nc(Cl)ccc2Cl)cc1 (configuration not stated)	-8.48*	i	i	i	i
CS(=O)(=O)/C(C#N)=C\c1cnc(S(=O)(=O)c2ccccc2)s1	i	i	i	i	29.5*
Cc1ccnc(Nc2nc(-c3ccc(Cl)cc3)cs2)c1	i	i	i	i	i
COCCCNC(=O)CC1C(=O)N(Cc2ccccc2)C(C)c2nc3ccccc3n21 (configuration not stated)	i	i	i	i	i
O=C(/C=C/c1ccccc1[N+](=O)[O-])NCCCN1CCCC1=O	i	i	i	i	i
O=C(N/N=C/c1cn(-c2ccccc2)nc1-c1cccs1)c1ccccc1F	i	-7.36*	i	i	i
O=C1C(SCCO)=C(SCCO)C(=O)c2ccccc21	-12.6*	.	.	i	i
O=C(/C=C/c1ccc(O)c(O)c1)NC(=O)c1ccccc1O	-7.75*	i	i	i	i
CCC(=O)c1ccccc1OCCCN1CCC(Cc2ccccc2)CC1	-5.56*	i	i	i	i
CCOC(=O)c1ccc(NC(=O)c2c(Cl)cc(C)nc2C)cc1	i	i	i	i	i
COc1ccccc1CNC(=O)CCCNC(=O)c1ccc(Cl)cc1	i	i	i	i	i
CCOP(=O)(OCC)C(NC(=O)Nc1c(C)cc(C)cc1C)c1ccccc1 (configuration not stated)	i	i	i	i	i
COc1ccc(N=C2O/C(=C/c3sc(=S)n(CC4CCCO4)c3O)N=C2C#N)cc1 (configuration not stated)	i	i	i	i	i
CC(SC#N)C(=O)C12CC3CC(CC(C3)C1)C2 (configuration not stated)	-5.14*	i	i	i	i
CC(=O)Nc1ccc(CN2CCCCCCC2)cc1	i	i	i	i	i
O=C(c1cc(C2CC2)on1)N1CCCC(N2CCN(c3ccc(F)cc3)CC2)C1 (configuration not stated)	i	i	i	i	i
SMILES	MrgX1 antagonist	RGS4 pot	RGS4 inh	MrgX1 PAM	MrgX1 agonist
Cc1sc(NC(=O)c2ccco2)c(CN2CCC(C)CC2)c1C	i	i	i	i	i
CC(=O)Nc1ccc(NC(=O)CSc2ncc(C(=O)Nc3ccc(Cl)cc3)c(=O)n2C)cc1	i	i	i	i	i
O=C(O)/C=C/C(=O)Nc1ccc(N2CCOCC2)nc1N1CCOCC1	i	i	i	i	i
COc1cccc(Nc2nc(NCCO)nc(N3CCCC3)n2)c1	i	i	i	i	i
CCOC(=O)C1(Cc2ccccc2C)CCCN(C(=O)c2ccc3nccnc3c2)C1 (configuration not stated)	i	-7.12*	i	i	i
O=c1c2ccccc2nc(-c2ccc(Cl)c(Cl)c2)n1O	i	i	i	i	35*
c1ccc(-n2nnnc2Cc2nnnn2-c2ccccc2)cc1	i	i	i	i	i
CCCCC(=O)N(CCOC)c1nnc(-c2ccccc2C)s1	i	i	i	i	i
CC(=O)c1ccc(S(=O)(=O)N2CCN(C(=O)CN3C(=O)NC4(CCCC4)C3=O)CC2)cc1	i	i	i	i	i
CC1CCCCC1NC(=O)c1cccc(S(=O)(=O)N2CCN(C)CC2)c1 (configuration not stated)	i	i	i	i	i
O=C(/C=C/c1ccco1)OCC1CCCN2CCCCC12 (configuration not stated)	i	-6.96*	i	i	i
N#Cc1cccc(NC(=O)NCCc2c[nH]c3ccccc23)c1	i	i	i	i	i
O=c1[nH]c(-c2ccccc2)ncc1Oc1ccccc1	i	i	i	i	i
N#C/C(=C\c1ccc(N2CCOCC2)o1)C(=O)Nc1ccc(O)cc1	i	i	i	i	i
Nc1nc(-c2ccccc2)c(-c2ccc([N+](=O)[O-])cc2)s1	-5.1*	i	i	i	i
O=C(N/N=C/c1cn(-c2ccccc2)nc1-c1cccs1)c1ccc(Cl)cc1	i	-6.95*	i	i	i
O=[n+]1cc(-c2ccc(Br)cc2)n([O-])c2c1CCC2	-4.58*	i	i	i	i
CCc1nnc(NC(=O)c2cc(C)nc3ccccc23)s1	i	i	i	i	i
COC(=O)c1cc(C(=O)c2cc(F)ccc2O)cn2c(=O)c3c(C)c(C)sc3nc12	-4.67*	-6.95*	i	i	i
CC(C)C[C@@H](COc1ccccc1)N1CCN(CCc2ccccc2)CCC1=O	i	i	i	11.1*	i
COc1ccc2c(c1)N(C)/C(=C/c1cccc[n+]1C)S2	-5.76*	-9.42*	i	i	i
Cc1ccccc1N/N=C/c1c(C)nc2ccccn12	i	i	i	8.46*	i
CC1=C/C(=N\OS(=O)(=O)c2ccccc2)C(C)=CC1=O	i	.	.	14.7*	i
CCN(CC(=O)N1CCOCC1)S(=O)(=O)c1ccc(F)cc1	i	i	i	i	i

High-throughput results deposited in PubChem BioAssay by Johns Hopkins Ion Channel Center.
